Experimental data as given in ChEMBL document CHEMBL1156595, “Studies on the antifungal properties of N-thiolated beta-lactams” (2008).
Converted amounts (≈) assume the structure as drawn. One block for each compound: values may come before it. The source made the active and inactive calls. The calls are words filed in the database; no cut-off is given here.

Key:
Candida albicans [1] = assay: Antifungal activity against Candida albicans ATCC 2091 by […]; format: functional
Procedure, shortened: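 Tube broth dilution in yeast nitrogen broth. Lactam was added from a 1 mg/mL DMSO stock and serially diluted down to 0.125 ug/mL in broth. Each tube was inoculated with 1 uL of a 10^6 CFU/mL fungal suspension in sterile NaCl and incubated 24 or 48 h at 26°C or 37°C, depending on strain. Growth was read by optical density. MIC is the lowest concentration inhibiting all growth, averaged over triplicates.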

Pichia kudriavzevii = assay: Antifungal activity against Candida krusei ATCC 14243 assessed as growth inhibition zone at 50 ug after 24hrs by Kirby-Bauer agar diffusion assay; format: functional; conditions: ATCC 14243, 24 h, read-out: IZ
Procedure, shortened: (§1)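 Disk diffusion on yeast nitrogen base agar, swabbed with a McFarland 0.5 suspension in saline. 6 mm cellulose disks carried 10 µL of a 5 mg/mL CH2Cl2 stock (50 ug per disk), air-dried, three disks per plate. Plates were sealed and incubated 24 h at 37°C. Cleared inhibition zones were measured and averaged over triplicates.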

Cyberlindnera jadinii [2] = assay: Antifungal activity against Candida utilis ATCC 29950 after 48 hrs by NCCLS M27-A2 method; format: functional; conditions: Williopsis jadinii, ATCC 29950, 48 h
Procedure, shortened: (§2)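 Broth dilution in yeast nitrogen broth. Lactam from a 1 mg/mL DMSO stock was serially diluted down to 0.125 ug/mL. Each tube got 1 uL of a 10^6 CFU/mL inoculum in sterile NaCl. Incubation was 24 or 48 h at 26°C or 37°C depending on strain. Growth was read by optical density. MIC was the lowest concentration inhibiting all growth, averaged over triplicates.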

Kluyveromyces marxianus [3] = assay: Antifungal activity against Candida kefyr ATCC 20409 after 48 hrs by NCCLS M27-A2 method; format: functional; conditions: ATCC 20409, 48 h; procedure, shortened: as §2
Candida albicans [4] = assay: Antifungal activity against Candida albicans ATCC 2091 after 48 hrs by NCCLS M27-A2 method; format: functional; conditions: ATCC 2091, 48 h; procedure, shortened: as §2
Candida albicans [5] = assay: Antifungal activity against Candida albicans ATCC 2091 after 24 hrs by NCCLS M27-A2 method; format: functional; conditions: ATCC 2091, 24 h; procedure, shortened: as §2
Kluyveromyces marxianus [6] = assay: Antifungal activity against Candida kefyr ATCC 20409 after 24 hrs by NCCLS M27-A2 method; format: functional; conditions: ATCC 20409, 24 h; procedure, shortened: as §2
Candida albicans [7] = assay: Antifungal activity against Candida albicans ATCC 2091 assessed as degradation of intracellular membrane at <5 ug/ml after 4 hrs by transmission electron microscopy; format: functional, organism-based
Cyberlindnera jadinii [8] = assay: Antifungal activity against Candida utilis ATCC 29950 assessed as growth inhibition zone at 50 ug after 24 by Kirby-Bauer agar diffusion assay; format: functional; conditions: Williopsis jadinii, read-out: IZ; procedure, shortened: as §1
Nakaseomyces glabratus [9] = assay: Antifungal activity against Candida glabrata ATCC 15126 assessed as growth inhibition zone at 50 ug after 24 hrs by Kirby-Bauer agar diffusion assay; format: functional; conditions: ATCC 15126, 24 h, read-out: IZ; procedure, shortened: as §1
Clavispora lusitaniae [10] = assay: Antifungal activity against Candida lusitaniae ATCC 34449 after 48 hrs by NCCLS M27-A2 method; format: functional; conditions: ATCC 34449, 48 h; procedure, shortened: as §2
Aspergillus niger = assay: Antifungal activity against Aspergillus niger in potato dextrose agar by agar dilution method; format: functional
Procedure, shortened: (§3)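 Agar dilution MIC, run per NCCLS guidance. Medium was potato dextrose agar for A. niger and YM agar for S. cerevisiae.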

Candida parapsilosis [11] = assay: Antifungal activity against Candida parapsilosis ATCC 22019 after 48 hrs by NCCLS M27-A2 method; format: functional; conditions: Lodderomyces parapsilosis, ATCC 22019, 48 h; procedure, shortened: as §2
Candida tropicalis [12] = assay: Antifungal activity against Candida tropicalis clinical isolate after 48 hrs by NCCLS M27-A2 method; format: functional; procedure, shortened: as §2
Kluyveromyces marxianus [13] = assay: Antifungal activity against Candida kefyr ATCC 20409 assessed as growth inhibition zone at 50 ug after 24 hrs by Kirby-Bauer agar diffusion assay; format: functional; conditions: ATCC 20409, 24 h, read-out: IZ; procedure, shortened: as §1
Clavispora lusitaniae [14] = assay: Antifungal activity against Candida lusitaniae ATCC 34449 assessed as growth inhibition zone at 50 ug after 24 by Kirby-Bauer agar diffusion assay; format: functional; conditions: read-out: IZ; procedure, shortened: as §1
Cyberlindnera jadinii [15] = assay: Antifungal activity against Candida utilis ATCC 29950 after 24 hrs by NCCLS M27-A2 method; format: functional; conditions: Williopsis jadinii, ATCC 29950, 24 h; procedure, shortened: as §2
Candida parapsilosis [16] = assay: Antifungal activity against Candida parapsilosis ATCC 22019 after 24 hrs by NCCLS M27-A2 method; format: functional; conditions: Lodderomyces parapsilosis, ATCC 22019, 24 h; procedure, shortened: as §2
Candida tropicalis [17] = assay: Antifungal activity against Candida tropicalis clinical isolate assessed as growth inhibition zone at 50 ug after 24 hrs by Kirby-Bauer agar diffusion assay; format: functional; conditions: read-out: IZ; procedure, shortened: as §1
Saccharomyces cerevisiae = assay: Antifungal activity against Saccharomyces cerevisiae in YM agar by agar dilution method; format: functional; procedure, shortened: as §3
Nakaseomyces glabratus [18] = assay: Antifungal activity against Candida glabrata ATCC 15126 after 24 hrs by NCCLS M27-A2 method; format: functional; conditions: ATCC 15126, 24 h; procedure, shortened: as §2
Clavispora lusitaniae [19] = assay: Antifungal activity against Candida lusitaniae ATCC 34449 after 24 hrs by NCCLS M27-A2 method; format: functional; conditions: ATCC 34449, 24 h; procedure, shortened: as §2
Candida tropicalis [20] = assay: Antifungal activity against Candida tropicalis clinical isolate after 24 hrs by NCCLS M27-A2 method; format: functional; procedure, shortened: as §2
Candida parapsilosis [21] = assay: Antifungal activity against Candida parapsilosis ATCC 22019 assessed as growth inhibition zone at 50 ug after 24 hrs by Kirby-Bauer agar diffusion assay; format: functional; conditions: Lodderomyces parapsilosis, ATCC 22019, 24 h; read-out: IZ; procedure, shortened: as §1
Nakaseomyces glabratus [22] = assay: Antifungal activity against Candida glabrata ATCC 15126 after 48 hrs by NCCLS M27-A2 method; format: functional; conditions: ATCC 15126, 48 h; procedure, shortened: as §2
Candida albicans [23] = assay: Antifungal activity against Candida albicans ATCC 2091 assessed as growth inhibition zone at 50 ug after 24 hrs by Kirby-Bauer agar diffusion assay; format: functional; conditions: ATCC 2091, 24 h, read-out: IZ; procedure, shortened: as §1

SMILES: Clc1ccccc1C(c1ccccc1)(c1ccccc1)n1ccnc1 [CLOTRIMAZOLE]
MIC (Candida albicans [1]): 2 µg/mL (≈ 5.8 µM)

MIC (Cyberlindnera jadinii [2]): 15 µg/mL (≈ 58.2 µM)
MIC (Kluyveromyces marxianus [3]): 35 µg/mL (≈ 136 µM)
MIC (Candida albicans [4]): < 5 µg/mL
MIC (Candida albicans [5]): < 5 µg/mL
MIC (Kluyveromyces marxianus [6]): 10 µg/mL (≈ 38.8 µM)
MIC (Clavispora lusitaniae [10]): 15 µg/mL (≈ 58.2 µM)
MIC (Aspergillus niger): 16 µg/mL (≈ 62.1 µM)
MIC (Candida parapsilosis [11]): < 5 µg/mL
MIC (Candida tropicalis [12]): 30 µg/mL (≈ 116 µM)
MIC (Cyberlindnera jadinii [15]): 10 µg/mL (≈ 38.8 µM)
MIC (Candida parapsilosis [16]): < 5 µg/mL
MIC (Saccharomyces cerevisiae): 32 µg/mL (≈ 124 µM)
MIC (Nakaseomyces glabratus [18]): 10 µg/mL (≈ 38.8 µM)
MIC (Clavispora lusitaniae [19]): 10 µg/mL (≈ 38.8 µM)
MIC (Candida tropicalis [20]): 10 µg/mL (≈ 38.8 µM)
MIC (Nakaseomyces glabratus [22]): 10 µg/mL (≈ 38.8 µM)
SMILES: CO[C@H]1C(=O)N(SC)[C@H]1c1ccccc1Cl
zone of inhibition at 50 µg/disc (Pichia kudriavzevii): 0 mm
Activity (Candida albicans [7]): Active
zone of inhibition at 50 µg/disc (Cyberlindnera jadinii [8]): 22 mm
zone of inhibition at 50 µg/disc (Nakaseomyces glabratus [9]): 25 mm
zone of inhibition at 50 µg/disc (Kluyveromyces marxianus [13]): 17 mm
zone of inhibition at 50 µg/disc (Clavispora lusitaniae [14]): 20 mm
zone of inhibition at 50 µg/disc (Candida tropicalis [17]): 21 mm
zone of inhibition at 50 µg/disc (Candida parapsilosis [21]): 33 mm
zone of inhibition at 50 µg/disc (Candida albicans [23]): 23 mm
